Measurements from ChEMBL document CHEMBL1146951, “Structure-guided identification of novel VEGFR-2 kinase inhibitors via solution phase parallel synthesis” (Bioorg Med Chem Lett, 2006).
The source made the active and inactive calls. The rule behind the calls is not given here.

Experiments:
[1] = biological target: Cyclin-dependent kinase 1/cyclin B1 (Homo sapiens, UniProt P06493); test: Inhibition of CDK1/CyclinB1; assay type: protein-complex assay
[2] = biological target: T1, Vascular endothelial growth factor receptor (Homo sapiens) (UniProt P17948+P35916+P35968); test: Inhibition of microvessel growth in rat aortic ring at 4 nM; assay type: functional, tissue-based; conditions: Aorta, target entry is the homologue from another species
T1 sequence (P17948 whole entry, looked up): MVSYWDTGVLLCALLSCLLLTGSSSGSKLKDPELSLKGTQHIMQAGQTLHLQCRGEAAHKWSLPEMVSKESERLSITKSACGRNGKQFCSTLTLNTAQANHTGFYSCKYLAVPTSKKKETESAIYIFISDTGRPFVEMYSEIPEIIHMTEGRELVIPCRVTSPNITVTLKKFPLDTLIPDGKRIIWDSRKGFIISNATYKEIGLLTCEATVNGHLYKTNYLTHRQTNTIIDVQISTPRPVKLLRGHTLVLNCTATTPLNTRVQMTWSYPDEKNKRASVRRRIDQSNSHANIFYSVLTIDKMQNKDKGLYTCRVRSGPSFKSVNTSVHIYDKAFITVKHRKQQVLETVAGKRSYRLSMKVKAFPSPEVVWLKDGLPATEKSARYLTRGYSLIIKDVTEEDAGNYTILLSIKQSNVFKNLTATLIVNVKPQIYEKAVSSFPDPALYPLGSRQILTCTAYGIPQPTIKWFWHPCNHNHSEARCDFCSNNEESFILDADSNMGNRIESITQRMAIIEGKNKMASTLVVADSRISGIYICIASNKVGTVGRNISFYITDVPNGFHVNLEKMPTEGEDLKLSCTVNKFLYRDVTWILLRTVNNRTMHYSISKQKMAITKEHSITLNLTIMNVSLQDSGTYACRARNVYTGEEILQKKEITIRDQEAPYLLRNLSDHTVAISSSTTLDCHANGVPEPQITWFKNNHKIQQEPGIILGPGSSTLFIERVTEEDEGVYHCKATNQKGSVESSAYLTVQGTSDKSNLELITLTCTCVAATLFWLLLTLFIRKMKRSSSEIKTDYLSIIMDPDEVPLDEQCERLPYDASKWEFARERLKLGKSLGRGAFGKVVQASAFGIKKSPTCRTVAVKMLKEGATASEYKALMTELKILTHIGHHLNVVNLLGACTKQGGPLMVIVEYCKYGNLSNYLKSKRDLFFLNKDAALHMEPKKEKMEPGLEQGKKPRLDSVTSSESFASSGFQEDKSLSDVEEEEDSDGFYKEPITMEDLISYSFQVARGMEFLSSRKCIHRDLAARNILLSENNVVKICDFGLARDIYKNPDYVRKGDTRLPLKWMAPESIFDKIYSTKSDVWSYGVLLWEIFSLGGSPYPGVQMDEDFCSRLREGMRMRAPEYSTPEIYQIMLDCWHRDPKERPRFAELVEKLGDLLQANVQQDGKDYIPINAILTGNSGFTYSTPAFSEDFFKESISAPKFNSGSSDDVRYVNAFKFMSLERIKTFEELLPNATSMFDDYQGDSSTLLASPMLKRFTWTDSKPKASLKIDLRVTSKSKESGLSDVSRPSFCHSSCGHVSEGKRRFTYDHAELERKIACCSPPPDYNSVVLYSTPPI
T1 sequence (P35916 whole entry, looked up): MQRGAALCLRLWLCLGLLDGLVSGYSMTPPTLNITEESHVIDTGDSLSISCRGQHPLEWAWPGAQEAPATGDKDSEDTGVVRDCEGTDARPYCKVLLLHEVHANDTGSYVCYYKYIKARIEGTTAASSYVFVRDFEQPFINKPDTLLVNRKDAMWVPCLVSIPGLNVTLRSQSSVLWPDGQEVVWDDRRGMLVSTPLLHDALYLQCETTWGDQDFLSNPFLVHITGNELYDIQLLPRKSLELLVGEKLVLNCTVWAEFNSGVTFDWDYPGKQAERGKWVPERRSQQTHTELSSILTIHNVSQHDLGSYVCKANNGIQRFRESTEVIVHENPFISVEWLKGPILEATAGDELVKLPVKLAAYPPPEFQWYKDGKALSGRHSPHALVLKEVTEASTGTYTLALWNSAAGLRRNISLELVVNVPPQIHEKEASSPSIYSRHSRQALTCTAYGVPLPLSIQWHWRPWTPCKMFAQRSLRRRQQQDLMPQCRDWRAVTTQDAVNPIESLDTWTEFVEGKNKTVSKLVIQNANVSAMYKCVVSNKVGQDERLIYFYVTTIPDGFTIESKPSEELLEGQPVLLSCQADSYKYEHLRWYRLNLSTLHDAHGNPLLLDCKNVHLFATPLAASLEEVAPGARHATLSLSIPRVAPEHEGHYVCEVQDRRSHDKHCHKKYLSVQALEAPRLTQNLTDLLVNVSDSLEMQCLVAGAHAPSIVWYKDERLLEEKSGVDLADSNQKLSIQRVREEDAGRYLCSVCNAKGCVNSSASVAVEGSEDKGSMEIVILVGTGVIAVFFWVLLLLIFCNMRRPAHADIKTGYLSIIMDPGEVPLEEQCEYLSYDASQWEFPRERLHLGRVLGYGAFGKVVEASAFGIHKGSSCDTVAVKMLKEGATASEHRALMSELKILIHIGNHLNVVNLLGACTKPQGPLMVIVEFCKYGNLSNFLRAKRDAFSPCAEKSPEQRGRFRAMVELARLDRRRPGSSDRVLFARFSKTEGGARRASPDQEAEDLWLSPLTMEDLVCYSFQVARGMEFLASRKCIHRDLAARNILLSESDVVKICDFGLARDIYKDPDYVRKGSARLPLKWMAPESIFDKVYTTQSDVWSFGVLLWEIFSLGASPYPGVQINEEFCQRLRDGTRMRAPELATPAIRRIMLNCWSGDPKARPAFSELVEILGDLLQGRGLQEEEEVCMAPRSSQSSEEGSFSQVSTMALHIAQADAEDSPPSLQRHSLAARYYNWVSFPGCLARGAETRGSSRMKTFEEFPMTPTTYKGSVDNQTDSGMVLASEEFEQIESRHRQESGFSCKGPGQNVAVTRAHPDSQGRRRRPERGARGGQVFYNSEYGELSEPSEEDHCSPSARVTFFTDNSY
T1 sequence (P35968 whole entry, looked up): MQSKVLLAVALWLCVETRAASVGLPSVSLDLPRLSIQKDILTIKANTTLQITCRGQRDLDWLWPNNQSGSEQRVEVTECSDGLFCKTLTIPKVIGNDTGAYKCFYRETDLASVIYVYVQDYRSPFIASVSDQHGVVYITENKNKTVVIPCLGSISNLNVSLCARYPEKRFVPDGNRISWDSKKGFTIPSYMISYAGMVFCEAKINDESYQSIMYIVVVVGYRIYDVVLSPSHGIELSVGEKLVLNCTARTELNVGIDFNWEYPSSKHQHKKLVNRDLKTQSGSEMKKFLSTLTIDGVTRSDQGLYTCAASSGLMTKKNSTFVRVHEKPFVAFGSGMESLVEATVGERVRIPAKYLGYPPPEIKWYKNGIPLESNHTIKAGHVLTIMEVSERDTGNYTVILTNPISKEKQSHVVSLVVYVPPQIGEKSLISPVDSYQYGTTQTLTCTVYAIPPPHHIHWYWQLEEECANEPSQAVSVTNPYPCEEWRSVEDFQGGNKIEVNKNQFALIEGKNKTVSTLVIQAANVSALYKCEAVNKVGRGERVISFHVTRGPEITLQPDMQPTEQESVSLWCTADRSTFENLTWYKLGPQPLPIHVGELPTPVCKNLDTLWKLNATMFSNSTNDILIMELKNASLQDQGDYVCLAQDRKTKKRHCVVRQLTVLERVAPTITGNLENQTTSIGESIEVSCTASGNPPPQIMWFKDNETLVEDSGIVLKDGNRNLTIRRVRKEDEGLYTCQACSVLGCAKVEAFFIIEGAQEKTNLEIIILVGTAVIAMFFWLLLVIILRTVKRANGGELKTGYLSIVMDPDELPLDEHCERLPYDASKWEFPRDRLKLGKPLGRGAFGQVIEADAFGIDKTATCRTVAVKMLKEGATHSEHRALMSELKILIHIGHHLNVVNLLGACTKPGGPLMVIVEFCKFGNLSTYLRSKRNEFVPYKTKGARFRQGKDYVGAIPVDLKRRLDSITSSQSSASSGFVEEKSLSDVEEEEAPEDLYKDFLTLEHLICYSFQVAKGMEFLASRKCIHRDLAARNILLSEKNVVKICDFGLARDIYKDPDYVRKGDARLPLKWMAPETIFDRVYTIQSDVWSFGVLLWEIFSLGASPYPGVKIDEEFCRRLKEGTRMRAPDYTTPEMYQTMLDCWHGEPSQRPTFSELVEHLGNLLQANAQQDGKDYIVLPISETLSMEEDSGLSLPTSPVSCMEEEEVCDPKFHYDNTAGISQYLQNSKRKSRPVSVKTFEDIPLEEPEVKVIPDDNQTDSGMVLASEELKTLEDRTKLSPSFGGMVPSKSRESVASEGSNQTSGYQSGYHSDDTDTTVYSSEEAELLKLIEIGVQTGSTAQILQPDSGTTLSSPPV
In short: (§1)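 Rat aortic ring explants were cultured in serum-free collagen gel in serum-free MCDB 131 medium without exogenous VEGF. Microvessel sprouting was scored at peak growth (day 8) as percent inhibition relative to untreated controls. n = 8 replicates per concentration; inter-assay variability <10%. Statistics by Student Newman–Keuls test.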

SVR = test: Antitumor efficacy against SVR cells in nude mice at 30 mg/kg, po; assay type: functional, organism-based; design: dose 30 mg/kg; conditions: Mus musculus
In short: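 SVR murine angiosarcoma cells implanted in the right flank of female athymic nude mice. On day 5 post-implantation, once tumors were palpable, mice were randomized (n = 8–10). Dosing was 30 mg/kg/dose orally twice a day for 10 days in Tween:PG 1:1 vehicle. Tumor growth was compared with vehicle-treated controls.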

[3] = biological target: Vascular endothelial growth factor receptor 3 (Homo sapiens) (UniProt P35916); test: Inhibition of VEGFR3 at 300 nM
Chain of Vascular endothelial growth factor receptor 3 (Homo sapiens) (P35916 whole entry): as the sequence (P35916 whole entry, looked up) above

[4] = biological target: T2, Vascular endothelial growth factor receptor 2 (Homo sapiens, UniProt P35968); test: Inhibition of VEGFR2
T2 sequence (P35968 whole entry): as the sequence (P35968 whole entry, looked up) above

[5] = biological target: T1, Vascular endothelial growth factor receptor (Homo sapiens); test: Inhibition of microvessel growth in rat aortic ring at 100 nM; assay type: functional, tissue-based; conditions: Aorta, target entry is the homologue from another species; in short: as §1
[6] = biological target: Vascular endothelial growth factor receptor 1 (Homo sapiens) (UniProt P17948); test: Inhibition of VEGFR1 at 300 nM
Chain of Vascular endothelial growth factor receptor 1 (Homo sapiens) (P17948 whole entry): as the sequence (P17948 whole entry, looked up) above

[7] = biological target: Protein kinase C (PKC) (Homo sapiens) (UniProt O94806+P41743+P17252+P05129+Q05655+P05771+Q05513+Q02156+P24723+Q15139+Q04759); test: Inhibition of PKC at 1 uM; assay type: protein assay
[8] = biological target: High affinity nerve growth factor receptor (Homo sapiens) (UniProt P04629); test: Inhibition of TrkA at 1 uM
[9] = biological target: T1, Vascular endothelial growth factor receptor (Homo sapiens); test: Inhibition of microvessel growth in rat aortic ring at 40 nM; assay type: functional, tissue-based; conditions: Aorta, target entry is the homologue from another species; in short: as §1
[10] = biological target: T1, Vascular endothelial growth factor receptor (Homo sapiens); test: Inhibition of microvessel growth in rat aortic ring at 400 nM; assay type: functional, tissue-based; conditions: Aorta, target entry is the homologue from another species; in short: as §1
[11] = biological target: T2, Vascular endothelial growth factor receptor 2; test: Inhibition of VEGFR2 at 1 uM
In short: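 Kinase activity of baculovirus-expressed human VEGFR2 enzyme.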

Chain of Cyclin-dependent kinase 1/cyclin B1 (P06493 whole entry): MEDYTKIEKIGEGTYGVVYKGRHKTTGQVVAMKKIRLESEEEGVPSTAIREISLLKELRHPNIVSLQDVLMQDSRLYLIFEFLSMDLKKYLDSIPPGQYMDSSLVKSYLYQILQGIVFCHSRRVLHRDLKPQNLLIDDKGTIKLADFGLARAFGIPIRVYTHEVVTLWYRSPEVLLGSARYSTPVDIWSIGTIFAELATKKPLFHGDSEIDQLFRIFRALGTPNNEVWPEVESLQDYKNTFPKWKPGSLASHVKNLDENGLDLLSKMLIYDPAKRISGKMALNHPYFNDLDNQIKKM
Chain of Cyclin-dependent kinase 1/cyclin B1 (P14635 whole entry, further chain): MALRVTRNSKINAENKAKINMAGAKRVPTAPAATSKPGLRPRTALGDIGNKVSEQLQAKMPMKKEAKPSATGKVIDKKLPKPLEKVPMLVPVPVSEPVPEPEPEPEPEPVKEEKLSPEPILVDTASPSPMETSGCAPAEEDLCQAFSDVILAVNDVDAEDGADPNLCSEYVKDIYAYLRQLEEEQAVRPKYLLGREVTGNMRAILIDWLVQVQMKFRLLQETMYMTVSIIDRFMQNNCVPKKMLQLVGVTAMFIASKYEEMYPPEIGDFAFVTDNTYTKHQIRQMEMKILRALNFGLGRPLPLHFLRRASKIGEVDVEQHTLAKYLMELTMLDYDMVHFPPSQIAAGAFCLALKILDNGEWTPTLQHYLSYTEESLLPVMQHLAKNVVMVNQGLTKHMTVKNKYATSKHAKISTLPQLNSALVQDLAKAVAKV

Row | Structure (SMILES) | IC50 [1] [µM] | inhibition [2] [%] | Activity (SVR) | inhibition [3] [%] | IC50 [4] [nM] | inhibition [5] [%] | inhibition [6] [%] | inhibition [7] [%] | inhibition [8] [%] | inhibition [9] [%] | inhibition [10] [%] | inhibition [11] [%]
1 | Cn1cc(/C=C2\C(=O)NN=C2c2nccs2)c2cc3c(cc21)OCO3 | > 100 | 55 | Active | 63 | 32 | 75 | 25 | 13 | 44 | 66 | 90 | –
2 | Cn1cc(/C=C2\C(=O)N(c3ccccc3)N=C2c2cnccn2)c2ccccc21 | – | – | – | – | – | – | – | – | – | – | – | 23
3 | Cn1cc(CC2C(=O)NN=C2c2nccs2)c2ccccc21 (stereo not drawn) | – | – | – | – | – | – | – | – | – | – | – | 5
